≈ marks a conversion by molar mass, not a printed value. Each block holds one molecule with its values, some of them ahead of it.
Legend:
Listeria monocytogenes = experiment: Antibacterial activity against Listeria monocytogenes PTCC 1165 after 24 hrs by microplate alamar blue assay; assay type: functional; settings: PTCC 1165, 24 h
In short: (§1)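 Bacteria from Persian type culture collection grown in Mueller–Hinton broth. Inoculum suspensions adjusted to 0.5 McFarland, final inoculum 1.5 ×10⁴. Compounds dissolved in DMSO, serially diluted twofold across the 8–512 range in 96-well plates, Alamar Blue added, sealed plates incubated 24 h at 37 °C. MIC is the lowest concentration preventing the blue-to-pink colour change. Ciprofloxacin was the reference drug.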

Escherichia coli = experiment: Antibacterial activity against Escherichia coli PTCC 1338 after 24 hrs by microplate alamar blue assay; assay type: functional; settings: PTCC 1338, 24 h; in short: as §1
Bacillus subtilis = experiment: Antibacterial activity against Bacillus subtilis PTCC 1023 after 24 hrs by microplate alamar blue assay; assay type: functional; settings: PTCC 1023, 24 h; in short: as §1
Staphylococcus aureus = experiment: Antibacterial activity against Staphylococcus aureus PTCC 1337 after 24 hrs by microplate alamar blue assay; assay type: functional; settings: for MIC: Staphylococcus aureus, PTCC 1337, 24 h; in short: as §1
Candida albicans = experiment: Antifungal activity against Candida albicans PTCC 5027 after 48 hrs by microplate alamar blue assay; assay type: functional; settings: for MIC: Candida albicans, PTCC 5027, 48 h
In short: (§2)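 Fungi from Persian type culture collection, tested in RPMI 1640 buffered with MOPS at pH 7.0. Final inoculum 1.5 ×10⁵. Compounds in DMSO, twofold serial dilutions over 8–512 in 96-well plates with Alamar Blue, incubated 48 h at 25 °C. MIC is the lowest concentration blocking the blue-to-pink shift. Ketoconazole was the reference agent.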

Aspergillus flavus = experiment: Antifungal activity against Aspergillus flavus PTCC 5003 after 48 hrs by microplate alamar blue assay; assay type: functional; settings: PTCC 5003, 48 h; in short: as §2
Pseudomonas aeruginosa = experiment: Antibacterial activity against Pseudomonas aeruginosa PTCC 1074 after 24 hrs by microplate alamar blue assay; assay type: functional; settings: for MIC: Pseudomonas aeruginosa, PTCC 1074, 24 h; in short: as §1
[1] = tested on: Salmonella enterica subsp. enterica; experiment: Antibacterial activity against Salmonella enteritidis PTCC 1091 after 24 hrs by microplate alamar blue assay; assay type: functional, Salmonella enterica subsp. enterica serovar Enteritidis; settings: PTCC 1091, 24 h; in short: as §1
Aspergillus niger = experiment: Antifungal activity against Aspergillus niger 5021 after 48 hrs by microplate alamar blue assay; assay type: functional; settings: Aspergillus niger, 5021, 48 h; in short: as §2

MIC (Listeria monocytogenes): 512 µg/mL (≈ 2610 µM) | MIC (Escherichia coli): 512 µg/mL (≈ 2610 µM) | MIC (Bacillus subtilis): > 512 µg/mL | MIC (Staphylococcus aureus): 512 µg/mL (≈ 2610 µM) | MIC (Candida albicans): 512 µg/mL (≈ 2610 µM) | MIC (Aspergillus flavus): 512 µg/mL (≈ 2610 µM) | MIC (Pseudomonas aeruginosa): 256 µg/mL (≈ 1300 µM) | MIC [1]: 256 µg/mL (≈ 1300 µM) | MIC (Aspergillus niger): 512 µg/mL (≈ 2610 µM)
Structure (SMILES): CCc1[nH]cc(CN(C)C)c(=O)c1O
-logMIC (Staphylococcus aureus): 3.29 | -logMIC (Candida albicans): 3.29 | -logMIC (Pseudomonas aeruginosa): 3.59

MIC (Listeria monocytogenes): 64 µg/mL (≈ 288 µM) | MIC (Escherichia coli): 64 µg/mL (≈ 288 µM) | MIC (Bacillus subtilis): 32 µg/mL (≈ 144 µM) | MIC (Staphylococcus aureus): 16 µg/mL (≈ 72 µM) | MIC (Candida albicans): 128 µg/mL (≈ 576 µM) | MIC (Aspergillus flavus): > 512 µg/mL | MIC (Pseudomonas aeruginosa): 512 µg/mL (≈ 2300 µM) | MIC [1]: 16 µg/mL (≈ 72 µM) | MIC (Aspergillus niger): 512 µg/mL (≈ 2300 µM)
Structure (SMILES): Cc1[nH]cc(CN2CCCCC2)c(=O)c1O
-logMIC (Staphylococcus aureus): 3.29 | -logMIC (Pseudomonas aeruginosa): 3.59

MIC (Listeria monocytogenes): 512 µg/mL (≈ 2280 µM) | MIC (Escherichia coli): 512 µg/mL (≈ 2280 µM) | MIC (Bacillus subtilis): 512 µg/mL (≈ 2280 µM) | MIC (Staphylococcus aureus): > 512 µg/mL | MIC (Candida albicans): 512 µg/mL (≈ 2280 µM) | MIC (Aspergillus flavus): 512 µg/mL (≈ 2280 µM) | MIC (Pseudomonas aeruginosa): 256 µg/mL (≈ 1140 µM) | MIC [1]: 512 µg/mL (≈ 2280 µM) | MIC (Aspergillus niger): 512 µg/mL (≈ 2280 µM)
Structure (SMILES): CCc1[nH]cc(CN(CC)CC)c(=O)c1O
-logMIC (Staphylococcus aureus): 3.29 | -logMIC (Candida albicans): 3.29 | -logMIC (Pseudomonas aeruginosa): 3.59

MIC (Listeria monocytogenes): > 512 µg/mL | MIC (Escherichia coli): 512 µg/mL (≈ 2360 µM) | MIC (Bacillus subtilis): > 512 µg/mL | MIC (Staphylococcus aureus): 16 µg/mL (≈ 73.7 µM) | MIC (Candida albicans): 512 µg/mL (≈ 2360 µM) | MIC (Aspergillus flavus): 256 µg/mL (≈ 1180 µM) | MIC (Pseudomonas aeruginosa): 512 µg/mL (≈ 2360 µM) | MIC [1]: 64 µg/mL (≈ 295 µM) | MIC (Aspergillus niger): 512 µg/mL (≈ 2360 µM)
Structure (SMILES): Cc1c(O)c(=O)ccn1-c1cccc(O)c1
-logMIC (Staphylococcus aureus): 3.29 | -logMIC (Candida albicans): 3.59 | -logMIC (Pseudomonas aeruginosa): 3.29

MIC (Listeria monocytogenes): > 512 µg/mL | MIC (Escherichia coli): 512 µg/mL (≈ 2170 µM) | MIC (Bacillus subtilis): 512 µg/mL (≈ 2170 µM) | MIC (Staphylococcus aureus): > 512 µg/mL | MIC (Candida albicans): 128 µg/mL (≈ 542 µM) | MIC (Aspergillus flavus): 256 µg/mL (≈ 1080 µM) | MIC (Pseudomonas aeruginosa): 256 µg/mL (≈ 1080 µM) | MIC [1]: 512 µg/mL (≈ 2170 µM) | MIC (Aspergillus niger): 512 µg/mL (≈ 2170 µM)
Structure (SMILES): CCc1[nH]cc(CN2CCCCC2)c(=O)c1O
-logMIC (Staphylococcus aureus): 3.29 | -logMIC (Candida albicans): 3.29 | -logMIC (Pseudomonas aeruginosa): 3.59

MIC (Listeria monocytogenes): 512 µg/mL (≈ 2810 µM) | MIC (Escherichia coli): 512 µg/mL (≈ 2810 µM) | MIC (Bacillus subtilis): > 512 µg/mL | MIC (Staphylococcus aureus): > 512 µg/mL | MIC (Candida albicans): > 512 µg/mL | MIC (Aspergillus flavus): > 512 µg/mL | MIC (Pseudomonas aeruginosa): 256 µg/mL (≈ 1400 µM) | MIC [1]: 512 µg/mL (≈ 2810 µM) | MIC (Aspergillus niger): 512 µg/mL (≈ 2810 µM)
Structure (SMILES): Cc1[nH]cc(CN(C)C)c(=O)c1O
-logMIC (Staphylococcus aureus): 3.29 | -logMIC (Pseudomonas aeruginosa): 3.59

Further lines, the molecule ahead of its results:

Structure (SMILES): Cc1cc(=O)c(O)co1
MIC (Listeria monocytogenes): 512 µg/mL (≈ 4060 µM) | MIC (Escherichia coli): > 512 µg/mL | MIC (Bacillus subtilis): > 512 µg/mL | -logMIC (Staphylococcus aureus): 3.59 | MIC (Staphylococcus aureus): > 512 µg/mL | -logMIC (Candida albicans): 3.89 | MIC (Candida albicans): 128 µg/mL (≈ 1010 µM) | MIC (Aspergillus flavus): 512 µg/mL (≈ 4060 µM) | -logMIC (Pseudomonas aeruginosa): 3.59 | MIC (Pseudomonas aeruginosa): 256 µg/mL (≈ 2030 µM) | MIC [1]: > 512 µg/mL | MIC (Aspergillus niger): 512 µg/mL (≈ 4060 µM)

Structure (SMILES): Cc1c(O)c(=O)ccn1-c1ccccc1
MIC (Listeria monocytogenes): 512 µg/mL (≈ 2540 µM) | MIC (Escherichia coli): 128 µg/mL (≈ 636 µM) | MIC (Bacillus subtilis): 256 µg/mL (≈ 1270 µM) | -logMIC (Staphylococcus aureus): 3.89 | MIC (Staphylococcus aureus): 128 µg/mL (≈ 636 µM) | -logMIC (Candida albicans): 3.29 | MIC (Candida albicans): > 512 µg/mL | MIC (Aspergillus flavus): > 512 µg/mL | -logMIC (Pseudomonas aeruginosa): 3.29 | MIC (Pseudomonas aeruginosa): 512 µg/mL (≈ 2540 µM) | MIC [1]: 128 µg/mL (≈ 636 µM) | MIC (Aspergillus niger): > 512 µg/mL

Structure (SMILES): Cc1cc(=O)c(OCc2ccccc2)c(CO)o1
-logMIC (Staphylococcus aureus): 3.59 | -logMIC (Candida albicans): 3.89 | -logMIC (Pseudomonas aeruginosa): 3.59

Structure (SMILES): O=c1cc(CO)occ1OCc1ccccc1
-logMIC (Staphylococcus aureus): 3.59 | -logMIC (Candida albicans): 3.89 | -logMIC (Pseudomonas aeruginosa): 3.89

Structure (SMILES): Cc1cc(=O)c(O)c(CO)o1
-logMIC (Staphylococcus aureus): 3.59 | -logMIC (Candida albicans): 3.89 | -logMIC (Pseudomonas aeruginosa): 3.89

Structure (SMILES): Cc1cc(=O)c(OCc2ccccc2)c(C(=O)Nc2cccnc2)o1
-logMIC (Staphylococcus aureus): 3.59 | -logMIC (Candida albicans): 4.49 | -logMIC (Pseudomonas aeruginosa): 3.89

Structure (SMILES): Cc1cc(=O)c(OCc2ccccc2)c(C(=O)Nc2cccc3ccccc23)o1
-logMIC (Staphylococcus aureus): 3.59 | -logMIC (Candida albicans): 4.49 | -logMIC (Pseudomonas aeruginosa): 3.89

Structure (SMILES): Cc1cc(=O)c(O)c(C(=O)Nc2cccnc2)o1
-logMIC (Staphylococcus aureus): 4.19 | -logMIC (Candida albicans): 3.89 | -logMIC (Pseudomonas aeruginosa): 3.89

Structure (SMILES): Cc1cc(=O)c(OCc2ccccc2)c(C=O)o1
-logMIC (Staphylococcus aureus): 4.19 | -logMIC (Candida albicans): 3.89 | -logMIC (Pseudomonas aeruginosa): 3.89

Structure (SMILES): Cc1cc(=O)c(OCc2ccccc2)c(C(=O)O)o1
-logMIC (Staphylococcus aureus): 3.59 | -logMIC (Candida albicans): 3.89 | -logMIC (Pseudomonas aeruginosa): 3.89

— ChEMBL document CHEMBL1137743, “Synthesis, antimicrobial evaluation and QSAR study of some 3-hydroxypyridine-4-one and 3-hydroxypyran-4-one derivatives” (2009)
